NALP3 yeast inh = inhibitors of NALP3 inflammasome in yeast. Yeast reconstituted NLRP3/ASC/caspase-1, beta-gal luminescence, 24 h. inhibition, % at 10 µM. actives 0.39% (n = 330,000). AID 2825;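 active = inhibition of 50% or more; inactive = inhibition below 50%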
PolyA inh = inhibitors of polyadenylation in S. cerevisiae; AID 1875; activity score, % at 12 µM; actives 0.02% (n = 300,000); S. cerevisiae SKY197-pL101 polyadenylation reporter, beta-gal luminescence; efflux-impaired pdr1/pdr3 knockout yeast; score 100 = 6 SD above DMSO;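 active = lowest replicate activity score at least 50, where 100 means six control SD above control mean; inconclusive = lowest score under 50 but half or more replicates reach 50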;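 note: yeast exposed to compound for 9 h at 30 °C; higher score means more reporter readthrough which indicates perturbed polyadenylation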
NALP1 yeast inh = inhibitors of NALP1 inflammasome in yeast; inhibition, % at 10 µM; actives 0.61% (n = 280,000); S. cerevisiae NALP1/ASC/caspase-1 growth, X-gal OD620, 72 h; AID 2071; in the data active = inhibition mostly above about 24%, no sharp cut-off; inactive = mostly below about 32%
ALR H2O2 inh = blocks human ALR sulfhydryl oxidase activity; inhibition, % (test concentration not listed); purified ALR, DTT oxidation, H2O2 HRP-luminol luminescence; actives 3.8% (n = 290,000);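 active = mean replicate inhibition above about 79%, with every replicate also reaching it, limit read from the data; inconclusive = only one of the two criteria met; inactive = mean below limit and not every replicate reaching it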
Target sequence (P55789 whole entry, looked up): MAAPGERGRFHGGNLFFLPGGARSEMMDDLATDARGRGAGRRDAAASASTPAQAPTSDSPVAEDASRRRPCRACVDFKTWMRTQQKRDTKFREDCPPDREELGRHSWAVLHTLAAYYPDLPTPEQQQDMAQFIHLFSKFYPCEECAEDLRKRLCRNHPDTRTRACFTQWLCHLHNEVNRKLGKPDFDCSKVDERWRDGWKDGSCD
Pemphigus Ab inh = human desmoglein-3 autoantibody binding inhibition. P32926. DSG3-coupled beads, scFv-anti-DSG3-GFP binding, flow cytometry; hits give low values. binding (percent of control), % at 10 µM. actives 0.48% (n = 310,000);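 active = binding more than 3 SD below its plate's average and above zero; inconclusive = below that plate limit but binding exactly zero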;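 note: hits lower antibody fragment binding to DSG3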
Arrestin-AP2 inh = inhibitors of human beta-arrestin and AP2 interaction; FITC-arrestin peptide / GST-AP2 beads, flow cytometry; AP2 beta2 appendage carries R879A mutation; inhibition, % at 10 µM; actives 0.31% (n = 340,000); AID 504490;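 active = inhibition above a set limit, near 3 SD of compounds lacking own fluorescence, cut at about 54% in these data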
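Assay system: GST-AP2 R879A bound to glutathione beads, E. coli-expressed; Medium: PBS with 0.05% Tween 20 and 0.1% BSA; Also added: fluorescein-tagged arrestin peptide at 50 nM final; Timing: 12 min plus 1 h, RT; Measured by: flow cytometry, FL1 (488/535 nm); Evaluation: percent drop in bead-associated FITC signal.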
Hits are given with their value; 0 = inactive; ? = inconclusive; - = no result given. This is a sample that favours compounds with a hit; in the whole collection about 4.6% have one here.

SMILES	NALP3 yeast inh	PolyA inh	NALP1 yeast inh	ALR H2O2 inh	Pemphigus Ab inh	Arrestin-AP2 inh
COc1cccc(NC(=S)NCCN2CCOCC2)c1	0	0	0	0	0	0
CCc1nccn1S(=O)(=O)c1ccc(OC)c(C)c1C	0	0	34	0	0	0
CCCn1c(SCC(=O)Nc2cc(Cl)ccc2OC)nc(O)cc1=O	0	-	-	97.9	-	0
CSc1nsc(SCC(=O)Nc2cccc(C(=O)O)c2)n1	0	0	0	0	0	0
Nn1c(Cc2ccc(F)cc2)n[nH]c1=S	0	0	0	0	0	0
O=C1c2ccccc2C2N1CCCN2C(=O)c1sc2ccccc2c1Cl (stereo not given)	-	-	-	-	0	-
CC(=O)Nc1ccc(S(=O)(=O)N(C)CC(=O)Nc2ccccc2N2CCCC2)cc1	0	0	-	98.8	0	0
CCN(CC)CCn1c2c(c(SCC(=O)Nc3cc(C)cc(C)c3)nc1=O)CCC2	0	0	-	0	0	0
COc1cccc(OC)c1C(=O)Nc1ccc(C)cc1C(=O)c1ccccc1	0	0	0	0	0	0
Cc1cccc(C(=O)N2CCCC(N3CCN(c4ccccc4)CC3)C2)n1 (stereo not given)	0	0	0	98	0	0
Cc1csc(SCC(=O)Nc2ccccn2)n1	0	0	0	0	-	0
CCCC(C(=O)Nc1cccc(S(=O)(=O)N2CCCC2)c1)c1ccccc1 (stereo not given)	0	0	-	0	8.0	0
CCN(CC)Cc1c(-c2ccccc2)[nH]c2ccc(C)cc2c1=O	0	0	0	97	0	0
Cc1ccc(CN(C)C(=O)c2ccccc2NC(=O)c2ccccc2)o1	0	-	-	-	-	0
O=C(CSC1=NC(=O)C(c2ccccc2)C(=O)N1)Nc1ccccc1[N+](=O)[O-] (stereo not given)	0	0	0	95.5	0	0
Cc1cccc(CS(=O)(=O)c2ncc(Cl)c(C(=O)Nc3c(C)cccc3C)n2)c1	0	0	0	98	0	0
CCN(CC)c1ccc(NC(=O)c2ccc(Br)o2)cc1	0	0	0	96.4	0	0
Nc1cc(=O)nc(SCC(=O)Nc2ccccc2Cl)n1-c1ccccc1	0	0	0	99	0	0
Cc1ccc(C)c(-c2cc(C(=O)NC3CC3)c3ccccc3n2)c1	0	-	0	94	0	0
COc1ccc(N2CCN(C(c3ccc4ncccc4c3)c3nnnn3C(C)C)CC2)cc1 (stereo not given)	0	0	-	76	0	0
Oc1ccc(-c2cn3c(n2)SCC3)cc1	0	0	0	0	0	0
COc1ccc(N2CCN(C(=O)CCn3nnc4ccccc43)CC2)cc1	0	0	0	90	0	0
Cc1cc(C)cc(NC(=O)Cn2ncn3c(cc4ccccc43)c2=O)c1	0	0	0	0	82	0
O=C(c1cccc(-c2ccccc2)c1)N1CC[C@@H](N2CCC(O)CC2)[C@H](O)C1	0	0	0	0	0	0
Clc1ccc2ccc3cccnc3c2n1	0	0	0	0	0	0
SMILES	NALP3 yeast inh	PolyA inh	NALP1 yeast inh	ALR H2O2 inh	Pemphigus Ab inh	Arrestin-AP2 inh
Cc1cc(O)c(CN(C)C)c2c1C(=O)/C(=C/c1ccco1)O2	0	0	0	0	0	0
CCc1nn2c(=O)cc(CSCC(=O)Nc3ccccc3F)nc2s1	0	0	0	99.2	?	0
O=C(NCCCl)NNc1c(Cl)cc(Cl)cc1Cl	0	0	31	0	0	0
CCCc1cc(C(=O)Nc2ccc(CC)cc2)no1	0	0	0	-	0	0
CCOC(=O)C1=C(N)OC2=C(C(=O)CCC2)C1c1ccccc1OCC (stereo not given)	0	0	0	77.5	0	0
Nc1nc(Nc2ccccc2)nc(NCc2ccccc2)c1[N+](=O)[O-]	0	0	0	86	0	0
Cc1cc(NC(=O)CSc2nccn2-c2ccc(Cl)cc2)no1	0	0	0	99	0	0
O=C(COc1ccc(S(=O)(=O)N2CCOCC2)cc1)NCCc1ccc(Cl)cc1	-	-	-	-	0	-
COc1ccc(NC2CCCN(C(=O)CCN3CCOCC3)C2)cc1 (stereo not given)	-	0	0	99	0	0
Cn1cnc([N+](=O)[O-])c1Sc1ccc(C(C)(C)C)cc1	0	0	0	0	0	0
CCn1c(=O)n(CC)c2cc(N3CCCC3)c(NC(=O)c3ccccc3OC)cc21	0	0	0	0	0	0
C[C@@H]1CN([C@H](C)CO)C(=O)CCCn2nncc2CO[C@H]1CN(C)Cc1ccc(C(F)(F)F)cc1	-	-	-	-	0	-
O=C1c2ccccc2C(=O)N1CCCCNc1ccccc1	-	-	-	-	0	0
Oc1ccccc1CNc1nc2ccccc2n1CCN1CCCCC1	0	0	0	95.6	0	0
CCc1ccc(NC(=O)CSc2nnc(CNC(=O)c3c(F)cccc3Cl)o2)cc1	0	0	0	99	0	0
NC(=NC1CCCCC1)c1ccc([N+](=O)[O-])cc1	0	0	44	0	-	0
Cn1nc(C(=O)Nc2ccccc2N2CCCC2)c2ccccc2c1=O	0	0	0	91.5	0	0
O=C(OCc1ccccc1F)c1cc(S(=O)(=O)N2CCCCC2)ccc1N1CCOCC1	-	-	-	-	0	-
CCCn1c(NCc2c[nH]c3ccccc23)nc2ccccc21	0	0	0	-	-	0
Cc1ccc(C)c(S(=O)(=O)N2CCN(C(=O)CSC(=S)N3CCCC3)CC2)c1	0	0	-	0	0	0
Cc1ccccc1NC(=O)COC(=O)c1ccccc1SCC(=O)N1CCCC1	0	0	0	0	0	0
CC(C)(C)c1[nH]c2ccccc2c1/C=N/O	0	0	0	99	0	0
COc1c(C)cc(C(=O)C2CCCN(C(=O)CCCn3cncn3)C2)cc1C (stereo not given)	0	0	-	0	0	0
COc1cc(/C=N/N(C)c2ccccc2)ccc1O	0	0	0	98.9	0	0
CCCN1CCC(=O)NC1=S	-	-	-	-	0	0
SMILES	NALP3 yeast inh	PolyA inh	NALP1 yeast inh	ALR H2O2 inh	Pemphigus Ab inh	Arrestin-AP2 inh
CNc1c([N+](=O)[O-])cnn1-c1ccc(F)cc1	0	0	0	0	0	0
NNC(=O)Cc1cccc2ccc(Cl)cc12	-	-	-	-	0	-
O=C(Nc1ccc(O)cc1)C1CC=CCC1 (stereo not given)	0	0	0	99	0	0
O=C(Nc1nc2c(s1)CCCC2)c1ccc2ncsc2c1	0	0	0	0	0	0
COc1ccc(/C=C2\N=C3CCCCCN3C2=O)cc1OC	0	0	0	0	-	0
O=C1c2ccccc2C(Nc2ccc3c(c2)OCO3)N1Cc1ccc2c(c1)OCO2 (stereo not given)	0	0	0	0	0	0
O=C(CSc1nccc(=O)[nH]1)NCc1ccco1	0	0	43	0	0	0
Cc1ccc(NC2CCCN(C(=O)CSc3ccncc3)C2)cc1C (stereo not given)	0	0	0	98.2	0	0
Cn1c(N)c(C(=O)Nc2c(Cl)cccc2Cl)sc1=S	0	0	0	98.6	0	0
